Tested on: MS2 coat protein
Assay: apparent Kd, MS2 coat protein; higher = weaker binding; RNA-MaP array; FMN 200 µM where present
Outline: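 Apparent Kd: the median of filtered binding-curve fits from single clusters. Designs were transcribed on Illumina sequencing-chip clusters by stalled E. coli RNA polymerase and titrated with SNAP-549-labelled MS2 coat protein from 0.7 or 1.5 nM, doubling to 3 µM, in 100 mM Tris-HCl pH 7.5, 80 mM KCl, 4 mM MgCl2, BSA, DTT, yeast tRNA and Tween-20. Each series ran without and then with constant ligand, and green signal was normalised to red-channel RNA signal and control-cluster median Fmax.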

[1] = designed as: OFF switch for flavin mononucleotide, no ligand
[2] = ligand present: flavin mononucleotide, designed as: OFF switch for flavin mononucleotide
[3] = designed as: ON switch for flavin mononucleotide, no ligand
[4] = ligand present: flavin mononucleotide, designed as: ON switch for flavin mononucleotide

Row | Sequence | apparent Kd [1] | apparent Kd [2] | apparent Kd [3] | apparent Kd [4]
1 | UGUGCGUAUGUGAGGAUAUGCUGGUCCUUGGAUCAGCAGAAGGCACAUGAGGAUCACCCAUGUGGUGUCGUACU | 296 nM | 25.7 nM | – | –
2 | GGAGCCCAGUCAGGAUAUGUAACGCUUAGGCUGUUACAUGAGGAUCACCCAUGUUUCACCGUGAAACAGAAGGGACAUUUGGCU | – | – | 382 nM | 122 nM
3 | GAUCGUAUCCUAGGAUAUUCAUUAAACAUGAGGAUCACCCAUGUUAAUUUGGGAGAAGGAGGAUACGAUCAACAGCGAAAGCUG | – | – | 10.6 nM | 5.15 nM
4 | GAUGACAUGAGGAUCACCCAUGUGAUGGUUUGAGGUGGUUACAGAAGGGACGUAUAGUGGUGUGGUCAGGAUAUGUAGAAUCUU | – | – | 157 nM | 42.1 nM
5 | AGUGUCGGCACAGGAUAUGAGAUGCCGGCAGACAUGAGGAUCACCCAUGUAAGCGAACCAGGCAGUCAGAAGGGUGAUCGACAA | – | – | 46.8 nM | 24.4 nM
6 | ACAUGAGGAUCACCCAUGUGGAGUGAAGAAGGUGGUUACUUAUGACUCUCCCAUGUACAUAGGACUGAGGAUAUUCUAAUAAUU | – | – | 88.5 nM | 81.7 nM
7 | AGUUGUUCAGGAUAUGGUGUGUUAUACAUGAGGAUCACCCAUGUGGGUCCUGGUUUGGCCUCAGAAGGGAAUGUUA | 476 nM | 449 nM | – | –
8 | GUAGCAUACCGAGGAUAUUCAGGGCGUGGAUAUACAUGAGGAUCACCCAUGUGGCGAAAGCCUAGGGAGAAGGCGGAAUGCUAC | – | – | 23.6 nM | 17 nM
9 | CCCGGUCUGGAGGAUAUUAUAGAGCGUGCUUAAUAAGAAGGUCAGACAUGAGGAUCACCCAUGUUCUUACCCGG | 23.3 nM | 53.8 nM | – | –
10 | AGUGUCAUCGAGAAGGCCUCAACAUGAGGAUCACCCAUGUUGCAAAAUGGGAGGAUAUCGCGAAAACAGCUACGUUUCGUAGCA | – | – | 40.8 nM | 8.79 nM
11 | AUGCUUUGUGUAGGAUAUGCAUACGGUACGUAUGCAGAAGGACAUGAGGAUCACCCAUGUAUAUUAUUAUUACAUAUCAUACAU | 35.3 nM | 229 nM | – | –
12 | UCGAACGGAAACAAAGUCUUCGGACAUGAGGAUCACCCAUGUAAGGAUAUGCCUACUAAAAGUAGGCAGAAGGUACGCGUUCGA | 22.1 nM | 51.1 nM | – | –
13 | CAGCGAAAGUAGAAGGCAGUACUGAUACAGUACUGAGGAUAUACAUGAGGAUCACCCAUGUACUUCAGCUGGAAAUAAAUAAAU | 5.94 nM | 6.97 nM | – | –
14 | UGGACCGAGCUAUCGGUUGACUCGGAGGAUAUGACAUGAGGAUCACCCAUGUGGGAUCUAAAUUGUCAGAAGGCUGGUUCUGGG | 675 nM | 229 nM | – | –
15 | GGAAACUACGAGAAGGACAUGUGGUCCUUCAGUUACAUGAGGAUCACCCAUGUAGGAUAUCGUAGUUUCAGGAUCGUGAGAUCA | 33.2 nM | 10.7 nM | – | –
16 | AAAAAACAUGAGGAUCACCCAUGUGAGGAUAUGAUGCGAAUAAAGAAAGAAGAAAGCAUCAGAAGGCACACCUA | 50.1 nM | 83.9 nM | – | –
17 | AAACACGGACAUGAGGAUCACCCAUGUGGCGAAAGCCUUGGGAGAAGGCAGUAUGCAAAGCAUUCUGAGGAUAUUCAUACCGUG | – | – | 926 nM | 68.9 nM
18 | AUUAAACAUGAGGAUCACCCAUGUCAACAAAGUCGAGGAUAUGGGCAAUUAAAAUAAGAACCAGAAGGCGAAUAAU | – | – | 340 nM | 35.4 nM
19 | UAUUAAUACAUAUACAUGAGGAUCACCCAUGUCAAAAGACAUGAGGAUAUGGAUCCUAAUUGGAUCCAGAAGGCAUGAAUAAUU | – | – | 347 nM | 17.6 nM
20 | GUAGCUAUCGGAGGAUAUUCAAUAUACAUGAGGAUCACCCAUGUUAAAGUGGGAGAAGGCCGAUAGCUACAAGAGCGAAAGCUC | – | – | 13.6 nM | 6 nM
21 | AACUCGUCAGGAUAUGCAUGCAGUUGCUGCAUUUCGCCGUUGCAGAAGGGACAUGAGGAUCACCCAUGUAGGUC | 42.4 nM | 37.2 nM | – | –
22 | CUAUGAAGAAUAGGAUAUUCGAUCAAGAGGAUAGAAGAAGGGUUACAUGAGGAUCACCCAUGUAUGCACAUGAGGAUCCCUUAG | 98.4 nM | 107 nM | – | –
23 | AUACAUGAGGAUCACCCAUGUUACUGGGUCUUUUUAGAACGUAGAAGGAUGAUAUUAUAAAUAUCAUAGGAUAUACUAUAUUGU | 52 nM | 59.5 nM | – | –
24 | UUGUUAAGGAGAGGAUAUUGACAUGAGGAUCACCCAUGUACAUGGGAGUGUUUACUGAAUUCUUACGAGAAGGCUUACAUAUUU | 216 nM | 102 nM | – | –
25 | CUUUUGUGAGGAUAUCAGUAGUAAAUAAAUAAAAUUAAUACUGAGAAGGCACAUGAGGAUCACCCAUGUUCCUC | 33.1 nM | 162 nM | – | –
26 | CUAAAUCAUGUAGGAUAUGCGUGGCGAAGCUAUGCAGAAGGACAUGAGGAUCACCCAUGUCUUUCCGUCUGCGUACAGACGGAA | 28.6 nM | 282 nM | – | –
27 | GCGUAUUAGGUGUAGCUAGACAUUCAAGAAGGGUGAAGAACAUGAGGAUCACCCAUGUAGUUUUUACAGGAUAUUGAUAUACGC | – | – | 356 nM | 20.4 nM
28 | AAACAUGUCCGAGGAUAUCUGGAAACAUUUUCAAGAGAAGGCGGACAUGAGGAUCACCCAUGUCUCUCCUCAUCCAAUCCAAGU | 9.36 nM | 46.4 nM | – | –

From the EternaBench riboswitch data
